Data as given in ChEMBL document CHEMBL1145315, “Synthesis and hypoxic-cytotoxic activity of some 3-amino-1,2,4-benzotriazine-1,4-dioxide derivatives” (Bioorg Med Chem Lett, 2006).
The source made the active and inactive calls. The rule behind the calls is not given here.

Experiments:
HL-60 [1] = assay: Cytotoxicity against human HL60 cells after 48 hrs by MTT assay; assay type: functional, cell-based; settings: HL-60, 48 h
Procedure, shortened: (§1)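 Cells were exposed in hypoxia for 48 h with tirapazamine as the reference drug. Growth was read by MTT assay and IC50 was calculated by the LOGIT method.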

K562 = assay: Cytotoxicity against human K562 cells after 48 hrs by MTT assay; assay type: functional, cell-based; settings: K562, 48 h; procedure, shortened: as §1
HepG2 = assay: Cytotoxicity against human HepG2 cells after 48 hrs by MTT assay; assay type: functional, cell-based; settings: HepG2, 48 h; procedure, shortened: as §1
PC-3 = assay: Cytotoxicity against human PC3 cells after 48 hrs by MTT assay; assay type: functional, cell-based; settings: PC-3, 48 h; procedure, shortened: as §1
MOLT-4 [2] = assay: Cytotoxicity against human Molt4 cells after 48 hrs by MTT assay; assay type: functional, cell-based; settings: MOLT-4, 48 h; procedure, shortened: as §1
MOLT-4 [3] = assay: Cytotoxicity against human Molt4 cells in normoxia after 48 hrs; assay type: functional, cell-based; settings: MOLT-4, 48 h
Procedure, shortened: (§2)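 Cells were exposed for 48 h in either normoxia or hypoxia. IC50 was determined separately under each oxygen condition.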

MOLT-4 [4] = assay: Cytotoxicity against human Molt4 cells in hypoxia after 48 hrs; assay type: functional, cell-based; settings: MOLT-4, 48 h; procedure, shortened: as §2
MOLT-4 [5] = assay: Ratio of cytotoxicity against human Molt4 cells in normoxia to hypoxia after 48 hrs; assay type: functional, cell-based; settings: MOLT-4, 48 h
HL-60 [6] = assay: Cytotoxicity against human HL60 cells in normoxia after 48 hrs; assay type: functional, cell-based; settings: HL-60, 48 h; procedure, shortened: as §2
MOLT-4 [7] = assay: Induction of apoptosis in human Molt4 cells after 24 hrs at 2 uM; assay type: functional
Procedure, shortened: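 Cells were cultured in complete medium under 3% O2 with 2.0 μM compound for 24 h, alongside an untreated control. Lysed nuclei were stained with propidium iodide, and DNA content was analysed by flow cytometry on 20,000 events per test, scoring the apoptotic fraction. The experiment was done three times.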

HL-60 [8] = assay: Cytotoxicity against human HL60 cells in hypoxia after 48 hrs; assay type: functional, cell-based; settings: HL-60, 48 h; procedure, shortened: as §2
HL-60 [9] = assay: Ratio of cytotoxicity against human HL60 cells in normoxia to hypoxia after 48 hrs; assay type: functional, cell-based; settings: HL-60, 48 h
MOLT-4 [10] = assay: Reduction of mitochondrial membrane potential in human Molt4 cells after 12 hrs at 2 uM; assay type: functional, cell-based
Procedure, shortened: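 Cells were treated with 2.0 μM compound for 12 h in hypoxia and then stained with JC-1. Flow cytometry read depolarization as a rise in the green:red fluorescence ratio. Values are means ± SD from three separate experiments, each run in triplicate.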

MOLT-4 [11] = assay: Increase in p53 level in human Molt4 cells in hypoxia after 24 hrs at 2 uM; assay type: functional, cell-based
Procedure, shortened: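 Cells were exposed to 2.0 μM compound for 24 h in hypoxia, and p53 protein was measured by Western blot. The experiment was repeated three times.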

SMILES	IC50 (HL-60 [1]) [µM]	IC50 (K562) [µM]	IC50 (HepG2) [µM]	IC50 (PC-3) [µM]	IC50 (MOLT-4 [2]) [µM]	IC50 (MOLT-4 [3]) [µM]	IC50 (MOLT-4 [4]) [µM]	IC50 ratio (MOLT-4 [5])	IC50 (HL-60 [6]) [µM]	Activity (MOLT-4 [7]) [%]	IC50 (HL-60 [8]) [µM]	IC50 ratio (HL-60 [9])	Activity (MOLT-4 [10])	Activity (MOLT-4 [11])
CCCCCCCCNc1n[n+]([O-])c2ccccc2[n+]1[O-]	7.2	4.7	17.4	18.2	4.9									
[O-][n+]1nc(Nc2ccccc2)[n+]([O-])c2ccccc21	2.9	2.4	15	17	1.4									
C=CCNc1n[n+]([O-])c2ccccc2[n+]1[O-]	25.8	11.2	> 56	> 56	3									
[O-][n+]1nc(NC2CC2)[n+]([O-])c2ccccc21	3.6	6.6	13.3	15.9	1.9									
Cc1ccc(Nc2n[n+]([O-])c3ccccc3[n+]2[O-])cc1	1.5	2.5	10.6	10.3	1.1									
COc1ccc(Nc2n[n+]([O-])c3ccccc3[n+]2[O-])cc1	0.9	2.9	10.1	12	0.6	5.2	0.6	8.67	6.8	45	0.9	7.56	Active	Active
[O-][n+]1nc(NCCO)[n+]([O-])c2ccccc21	10.7	3.7	23.2	22.4	2.6									
O=[N+]([O-])c1ccc(CNc2n[n+]([O-])c3ccccc3[n+]2[O-])cc1	1.4	3.1	7.7	7.4	0.8	5	0.8	6.25	6		1.4	4.29		
CCN(CC)c1n[n+]([O-])c2ccccc2[n+]1[O-]	> 49	> 55	> 107	> 107	> 17.6									
CCNc1n[n+]([O-])c2ccccc2[n+]1[O-]	9	4.5	13.5	13.3	3.3									
[O-][n+]1nc(NCc2ccccc2Cl)[n+]([O-])c2ccccc21	5.8	2.2	9.7	10.6	2.3									
Nc1n[n+]([O-])c2ccccc2[n+]1[O-] [TIRAPAZAMINE]	7	5.2	19.1	22.3	4.6	15.8	4.6	3.43	16.1	11	7	2.31	Active	Active
[O-][n+]1nc(NCc2ccccc2)[n+]([O-])c2ccccc21	2.5	1.9	8.2	10.7	2.2	8.1	2.2	3.68	6.3	33	2.5	2.53	Active	Active
[O-][n+]1nc(NC2CCCCC2)[n+]([O-])c2ccccc21	2.5	2.6	9.5	10.5	1.3									
[O-][n+]1nc(N2CCOCC2)[n+]([O-])c2ccccc21	> 60	> 47	> 95	> 95	> 16.1									
Nc1ccccc1Nc1n[n+]([O-])c2ccccc2[n+]1[O-]	8.3	10.6	17.4	16.1	2.3									
